From ChEMBL document CHEMBL1124953, “Orally effective acid prodrugs of the beta-lactamase inhibitor sulbactam” (J Med Chem, 1990)

Legend:
[1] = Area under curve (AUC) was determined; type: ADME; parameters: concentration or dose not given beside the values
Method in brief: (§1)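 Male outbred CD rats (70-90 g), five per prodrug, given 10 mg/kg orally in CMC diluent. Orbital plexus blood into heparinized tubes, plasma sampled over 4 h. Plasma sulbactam quantified by synergistic agar-well bioassay: Pasteurella hemolytica (ATCC 43823) in Mueller-Hinton agar with ampicillin and triphenyltetrazolium chloride, 18 h at 37 °C. Standard curve 10-0.1 μg/mL in rat plasma, zone-size regression. AUC and Cmax from concentration-time plot.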

[2] = Maximum Concentration of the compound.; type: ADME, organism-based; conditions: in vivo; method in brief: as §1

Structure (SMILES)	AUC [1]	Cmax [2]
CC(C)(C(=O)O)C(=O)OCOC(=O)[C@@H]1N2C(=O)C[C@H]2S(=O)(=O)C1(C)C	6200 ng·h/mL	3900 ng/mL
CC1(C)[C@H](C(=O)OCOC(=O)CCCCC(=O)O)N2C(=O)C[C@H]2S1(=O)=O	7500 ng·h/mL	5200 ng/mL
CC1(C)[C@H](C(=O)O)N2C(=O)C[C@H]2S1(=O)=O [SULBACTAM]	1400 ng·h/mL	700 ng/mL
CC1(C)[C@H](C(=O)OCOC(=O)CCCCC(=O)OCc2ccccc2)N2C(=O)C[C@H]2S1(=O)=O	2300 ng·h/mL	1600 ng/mL
CC1(C)[C@H](C(=O)OCOC(=O)CCCC(=O)O)N2C(=O)C[C@H]2S1(=O)=O	10000 ng·h/mL	8200 ng/mL
CC(C)(C)C(=O)OCOC(=O)[C@@H]1N2C(=O)C[C@H]2S(=O)(=O)C1(C)C [SULBACTAM PIVOXIL]	8500 ng·h/mL	6200 ng/mL
CC1(C)[C@H](C(=O)OCOC(=O)CC(=O)O)N2C(=O)C[C@H]2S1(=O)=O	3500 ng·h/mL	2000 ng/mL
